In ChEMBL document CHEMBL1135647, “New pyridobenzodiazepine derivatives: modifications of the basic side chain differentially modulate binding to dopamine (D(4.2), D(2L)) and serotonin (5-HT(2A)) receptors” (J Med Chem, 2002):

Columns and labels:
[1] = biological target: T1, 5-hydroxytryptamine receptor 2A (Rattus norvegicus, UniProt P14842); experiment: In vitro binding affinity at serotonin 5-hydroxytryptamine 2A receptor in rat cortical membrane; format: cell membranes
D(4) dopamine receptor [2] = biological target: T2, D(4) dopamine receptor (Homo sapiens, UniProt P21917); experiment: (§1) In vitro binding affinity at human cloned Dopamine receptor D4 expressed in Sf9 cell membranes
T2 sequence (P21917 whole entry): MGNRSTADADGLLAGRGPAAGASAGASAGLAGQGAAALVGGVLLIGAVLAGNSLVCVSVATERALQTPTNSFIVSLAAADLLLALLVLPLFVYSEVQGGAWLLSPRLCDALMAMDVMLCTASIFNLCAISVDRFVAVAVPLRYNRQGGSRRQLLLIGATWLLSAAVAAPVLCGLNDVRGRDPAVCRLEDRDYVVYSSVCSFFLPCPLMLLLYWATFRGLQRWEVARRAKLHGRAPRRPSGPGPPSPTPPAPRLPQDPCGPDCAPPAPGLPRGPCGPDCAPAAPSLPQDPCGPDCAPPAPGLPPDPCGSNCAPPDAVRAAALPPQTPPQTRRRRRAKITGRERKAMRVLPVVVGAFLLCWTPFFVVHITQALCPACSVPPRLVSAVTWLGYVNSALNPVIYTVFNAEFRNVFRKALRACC

[3] = biological target: T3, Adrenergic receptor alpha-1 (Rattus norvegicus, UniProt P15823+P23944+P43140); experiment: In vitro binding affinity at Alpha-1 adrenergic receptor in rat cortical tissues
T3 sequence (P15823 whole entry): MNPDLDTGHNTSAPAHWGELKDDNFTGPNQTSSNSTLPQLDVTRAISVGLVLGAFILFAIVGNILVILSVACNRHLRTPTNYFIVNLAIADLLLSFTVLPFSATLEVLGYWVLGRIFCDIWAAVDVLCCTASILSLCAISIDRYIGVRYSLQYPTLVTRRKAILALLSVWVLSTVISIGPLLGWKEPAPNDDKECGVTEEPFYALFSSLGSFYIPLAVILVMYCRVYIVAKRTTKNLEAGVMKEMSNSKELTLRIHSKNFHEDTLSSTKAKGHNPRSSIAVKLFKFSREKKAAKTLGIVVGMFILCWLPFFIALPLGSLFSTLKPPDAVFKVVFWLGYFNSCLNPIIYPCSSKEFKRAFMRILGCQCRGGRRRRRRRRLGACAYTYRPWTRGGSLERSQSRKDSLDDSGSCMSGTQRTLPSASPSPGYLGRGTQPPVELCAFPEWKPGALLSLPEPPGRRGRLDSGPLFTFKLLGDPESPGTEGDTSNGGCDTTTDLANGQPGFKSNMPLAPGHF
T3 sequence (P23944 whole entry): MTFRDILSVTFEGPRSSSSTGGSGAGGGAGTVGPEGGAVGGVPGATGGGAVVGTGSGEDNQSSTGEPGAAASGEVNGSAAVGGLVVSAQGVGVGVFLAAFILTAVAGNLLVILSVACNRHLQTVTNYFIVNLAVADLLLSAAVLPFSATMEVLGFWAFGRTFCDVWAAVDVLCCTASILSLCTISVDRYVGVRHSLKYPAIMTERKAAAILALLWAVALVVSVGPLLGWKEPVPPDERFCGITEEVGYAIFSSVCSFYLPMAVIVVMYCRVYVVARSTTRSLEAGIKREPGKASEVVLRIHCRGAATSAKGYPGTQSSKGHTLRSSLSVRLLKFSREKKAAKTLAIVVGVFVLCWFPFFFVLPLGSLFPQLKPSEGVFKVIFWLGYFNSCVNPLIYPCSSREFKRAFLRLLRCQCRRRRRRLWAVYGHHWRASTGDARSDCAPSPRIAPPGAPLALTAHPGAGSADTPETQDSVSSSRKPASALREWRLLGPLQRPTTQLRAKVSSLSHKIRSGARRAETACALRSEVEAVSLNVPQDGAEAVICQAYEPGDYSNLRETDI
T3 sequence (P43140 whole entry): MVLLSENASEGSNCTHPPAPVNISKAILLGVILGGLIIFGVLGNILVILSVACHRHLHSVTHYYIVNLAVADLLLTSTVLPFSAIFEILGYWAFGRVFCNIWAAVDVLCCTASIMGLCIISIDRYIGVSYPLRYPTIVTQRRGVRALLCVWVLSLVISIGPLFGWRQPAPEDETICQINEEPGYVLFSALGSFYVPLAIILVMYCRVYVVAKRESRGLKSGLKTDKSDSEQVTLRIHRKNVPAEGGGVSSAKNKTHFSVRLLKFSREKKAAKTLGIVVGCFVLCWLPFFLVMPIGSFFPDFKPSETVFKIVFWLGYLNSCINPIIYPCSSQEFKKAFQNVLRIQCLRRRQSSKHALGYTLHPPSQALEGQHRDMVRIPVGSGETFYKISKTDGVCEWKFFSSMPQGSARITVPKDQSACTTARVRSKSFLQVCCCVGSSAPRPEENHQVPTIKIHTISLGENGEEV

[4] = biological target: T1, 5-hydroxytryptamine receptor 2A; experiment: In vitro binding affinity at 5-hydroxytryptamine 2A receptor in rat cortical membrane; format: cell membranes
Outline: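 Frontal cortex membranes from female Wistar rats, stored at -80 °C. Incubated 30 min at 37 °C with 1 nM [3H]ketanserin; nonspecific binding with 10 µM methysergide; protein 2 mg/mL final. Filtered on PEI-presoaked GF/C and counted by scintillation. Nine concentrations in triplicate per curve, at least duplicate curves after a 10-6/10^-7 M prescreen. Ki by Cheng-Prusoff.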

D(4) dopamine receptor [5] = biological target: T2, D(4) dopamine receptor; experiment: as §1; remark: listed apart in the source
Outline: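 Sf9 membranes expressing human cloned D4.2, in 50 mM Tris-HCl pH 7.4 with 5 mM MgCl2, 5 mM EDTA, 5 mM KCl and 1.5 mM CaCl2. […] Filtration on GF/C. Six to nine concentrations in duplicate. Ki by Cheng-Prusoff.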

Mus musculus [6] = experiment: Percentage of total immobility time after an intraperitoneal dose of 8 (mg/kg) in porsolt's test in mice; format: functional
Rattus norvegicus [7] = species: Rattus norvegicus; experiment: Compound was evaluated in paw test for the hindlimb retraction in rat
Mus musculus [8] = experiment: Percentage of total immobility time after an intraperitoneal dose of 4 (mg/kg) in porsolt's test in mice; format: functional
Rattus norvegicus [9] = experiment: Compound was evaluated in paw test for the forelimb retraction in rat at effective dose of 20 (mg/kg); format: functional
Mus musculus [10] = experiment: Percentage of total immobility time after an intraperitoneal dose of 16 (mg/kg) in porsolt's test in mice; format: functional
Mus musculus [11] = experiment: Percentage of total immobility time after an intraperitoneal dose of 16 (mg/kg) in porsolt's test; format: functional
Outline: (§2)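 Forced swimming (Porsolt) test in mice, with the compound given i.p. Immobility time was expressed as a percentage of the total immobility time of vehicle-treated animals. Significance was assessed against saline by Mann-Whitney U test, or against vehicle by analysis of variance with post hoc tests.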

Mus musculus [12] = experiment: Percentage of total immobility time after an intraperitoneal dose of 8 (mg/kg) in porsolt's test; format: functional; outline: as §2
Rattus norvegicus [13] = experiment: Compound was evaluated in paw test for the hindlimb retraction at effective dose of 5 (mg/kg); format: functional
Mus musculus [14] = experiment: Percentage of total immobility time after an intraperitoneal dose of 4 (mg/kg) in porsolt's test; format: functional; outline: as §2
Mus musculus [15] = experiment: Percentage of total immobility time after an intraperitoneal dose of 15 (mg/kg) in porsolt's test
Mus musculus [16] = experiment: Percentage of total immobility time after an intraperitoneal dose of 7.5 (mg/kg) in porsolt's test; format: functional
Mus musculus [17] = experiment: Percentage of total immobility time after an intraperitoneal dose of 30 (mg/kg) in porsolt's test; format: functional
Rattus norvegicus [18] = experiment: Compound was evaluated in paw test for the forelimb retraction at effective dose of 20 (mg/kg); format: functional

T1 sequence (P14842 whole entry): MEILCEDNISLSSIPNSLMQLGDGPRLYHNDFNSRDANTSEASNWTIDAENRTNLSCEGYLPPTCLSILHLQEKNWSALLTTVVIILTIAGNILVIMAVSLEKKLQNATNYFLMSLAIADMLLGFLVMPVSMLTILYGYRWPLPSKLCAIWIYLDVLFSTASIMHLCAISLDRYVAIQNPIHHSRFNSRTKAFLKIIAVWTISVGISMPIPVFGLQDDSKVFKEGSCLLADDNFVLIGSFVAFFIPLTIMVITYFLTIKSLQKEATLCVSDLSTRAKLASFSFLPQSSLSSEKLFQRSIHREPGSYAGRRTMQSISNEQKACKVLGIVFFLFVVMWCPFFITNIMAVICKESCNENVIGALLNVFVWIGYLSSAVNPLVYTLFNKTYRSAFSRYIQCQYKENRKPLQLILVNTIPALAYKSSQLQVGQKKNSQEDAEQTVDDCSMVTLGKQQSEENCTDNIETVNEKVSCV

Ki (D(4) dopamine receptor [2])	Ki [3]	Ki [4]	Compound	also measured
163 nM	> 1000 nM		CN1CCCN(C2=Nc3cccnc3Nc3ccc(Cl)cc32)CC1	Ki [1]: 164 nM
84 nM		33 nM	Cc1ccc2c(c1)C(N1CCN(C3CCCCC3)CC1)=Nc1cccnc1N2	
393 nM		123 nM	CN1CCC(NC2=Nc3cccnc3Nc3ccc(Cl)cc32)CC1	
341 nM		250 nM	Clc1ccc2c(c1)C(NCCN1CCCC1)=Nc1cccnc1N2	
36 nM	108 nM		Cc1ccc2c(c1)C(N1CCN(C)CC1)=Nc1cccnc1N2	Ki [1]: 37 nM
> 1000 nM	> 1000 nM		CN(C)CCCNC1=Nc2cccnc2Nc2ccc(Cl)cc21	
> 1000 nM	> 1000 nM	150 nM	Cc1ccc2c(c1)C(NCCN(C)C)=Nc1cccnc1N2	
> 1000 nM	> 1000 nM	> 1000 nM	FC(F)(F)c1cccc(N2CCN(C3=Nc4cccnc4Nc4ccc(Cl)cc43)CC2)c1	
	> 1000 nM	> 1000 nM	Cc1ccc2c(c1)C(N1CCN(c3ccccc3)CC1)=Nc1cccnc1N2	Ki (D(4) dopamine receptor [5]): > 1000 nM
89 nM	163 nM	81 nM	Clc1ccc2c(c1)C(NC1CCN(Cc3ccccc3)CC1)=Nc1cccnc1N2	
48 nM		34 nM	Clc1ccc2c(c1)C(N1CCN(C3CCCCC3)CC1)=Nc1cccnc1N2	
510 nM	18 nM	132 nM	Cc1ccc2c(c1)C(NC1CCN(C)CC1)=Nc1cccnc1N2	
40 nM	367 nM	103 nM	Clc1ccc2c(c1)C(N1CCN(CCc3ccccc3)CC1)=Nc1cccnc1N2	Immobility (Mus musculus [6]): 36%; Retraction time (Rattus norvegicus [7]): 2.5 s; Immobility (Mus musculus [8]): 52%; Retraction time (Rattus norvegicus [9]): 1 s; Immobility (Mus musculus [10]): 49%
356 nM		303 nM	Cc1ccc2c(c1)C(N1CCCN(C)CC1)=Nc1cccnc1N2	
> 1000 nM	> 1000 nM		Clc1ccc2c(c1)C(NCCc1ccccn1)=Nc1cccnc1N2	
> 1000 nM	> 1000 nM	> 1000 nM	Cc1ccc2c(c1)C(NCCCN(C)C)=Nc1cccnc1N2	
46 nM	100 nM	48 nM	Cc1ccc2c(c1)C(NC1CCN(Cc3ccccc3)CC1)=Nc1cccnc1N2	
> 1000 nM	63 nM	357 nM	Clc1ccc2c(c1)C(NCCN1CCCCC1)=Nc1cccnc1N2	
> 1000 nM	> 1000 nM		Clc1ccc2c(c1)C(NCCN1CCOCC1)=Nc1cccnc1N2	
37 nM	172 nM	36 nM	Cc1ccc2c(c1)C(N1CCN(CCc3ccccc3)CC1)=Nc1cccnc1N2	
24 nM	79 nM		CN1CCN(C2=Nc3cccnc3Nc3ccc(Cl)cc32)CC1	Ki [1]: 35 nM

Further lines, the molecule ahead of its results:

Compound	Ki (D(4) dopamine receptor [2])	Ki [3]	Ki [4]	also measured
Clc1ccc2c(c1)C(N1CCN(c3ccccc3)CC1)=Nc1cccnc1N2	> 1000 nM	> 1000 nM	> 1000 nM	
Cc1ccc2c(c1)C(N1CCN(c3cccc(C(F)(F)F)c3)CC1)=Nc1cccnc1N2	> 1000 nM	> 1000 nM	> 1000 nM	
Cc1ccc2c(c1)C(NCCc1ccccn1)=Nc1cccnc1N2	> 1000 nM			
Cc1ccc2c(c1)C(NC1CC3CCC(C1)N3Cc1ccccc1)=Nc1cccnc1N2 (stereo not given)	131 nM		34 nM	
Cc1ccc2c(c1)C(NCCC1CCCN1C)=Nc1cccnc1N2 (stereo not given)	> 1000 nM		> 1000 nM	
Clc1ccc2c(c1)C(NC1CC3CCC(C1)N3Cc1ccccc1)=Nc1cccnc1N2 (stereo not given)			36 nM	
Clc1ccc2c(c1)C(N1CCN(Cc3ccccc3)CC1)=Nc1cccnc1N2	109 nM	> 1000 nM	> 1000 nM	
CN1CCN(C2=Nc3cc(Cl)ccc3Nc3ccccc32)CC1 [CLOZAPINE]				Immobility (Mus musculus [11]): 139%; Immobility (Mus musculus [12]): 103%; Retraction time (Rattus norvegicus [9]): 1.1 s; Retraction time (Rattus norvegicus [13]): 30 s; Immobility (Mus musculus [14]): 95%
Cc1ccc2c(c1)C(N1CCN(c3cccc(Cl)c3)CC1)=Nc1cccnc1N2	> 1000 nM	> 1000 nM	> 1000 nM	
CN(C)CCCN1c2ccccc2CCc2ccccc21 [IMIPRAMINE]				Immobility (Mus musculus [15]): 45%; Immobility (Mus musculus [16]): 98%; Immobility (Mus musculus [17]): 70%
Clc1cccc(N2CCN(C3=Nc4cccnc4Nc4ccc(Cl)cc43)CC2)c1	> 1000 nM		> 1000 nM	
O=C(CCCN1CCC(O)(c2ccc(Cl)cc2)CC1)c1ccc(F)cc1 [HALOPERIDOL]				Retraction time (Rattus norvegicus [13]): 30 s; Retraction time (Rattus norvegicus [18]): 22.5 s
Cc1ccc2c(c1)C(N1CCN(Cc3ccccc3)CC1)=Nc1cccnc1N2	183 nM	> 1000 nM	> 1000 nM	
Cc1ccc2c(c1)C(NCCN1CCOCC1)=Nc1cccnc1N2	> 1000 nM		> 1000 nM	
